In ChEMBL document CHEMBL1817572, “New, potent, selective, and short-acting peptidic V1a receptor agonists” (J Med Chem, 2011):
pEC50: −log10 of the molar value. Bridge positions count the residues as written; N and C are the ends. Square brackets hold non-standard residues; d marks the D form. Peptide text beside a SMILES is read from it. * marks the point of attachment. Ala(4-thiazolyl) = N[C@@H](Cc1cscn1)C(=O)O; Ala(2-furyl) = N[C@@H](Cc1ccco1)C(=O)O; Orn(iPr) = CC(C)NCCC[C@H](N)C(=O)O; Dab(iPr) = CC(C)NCC[C@H](N)C(=O)O; 2Thi = N[C@@H](Cc1cccs1)C(=O)O; Aad = N[C@@H](CCCC(=O)O)C(=O)O; Orn = NCCC[C@H](N)C(=O)O; Dab = NCC[C@H](N)C(=O)O; Ac4c = NC1(C(=O)O)CCC1; NHiBu = CC(C)CN*; X2 = CC(O)CN*

Columns and labels:
[1] = target: Vasopressin V1a/V2 (Homo sapiens) (UniProt P30518+P37288); assay: Selectivity ratio of EC50 for human vasopressin V2 receptor to EC50 for human vasopressin V1a receptor
Chain of Vasopressin V1a/V2 (Homo sapiens) (P30518 whole entry, looked up): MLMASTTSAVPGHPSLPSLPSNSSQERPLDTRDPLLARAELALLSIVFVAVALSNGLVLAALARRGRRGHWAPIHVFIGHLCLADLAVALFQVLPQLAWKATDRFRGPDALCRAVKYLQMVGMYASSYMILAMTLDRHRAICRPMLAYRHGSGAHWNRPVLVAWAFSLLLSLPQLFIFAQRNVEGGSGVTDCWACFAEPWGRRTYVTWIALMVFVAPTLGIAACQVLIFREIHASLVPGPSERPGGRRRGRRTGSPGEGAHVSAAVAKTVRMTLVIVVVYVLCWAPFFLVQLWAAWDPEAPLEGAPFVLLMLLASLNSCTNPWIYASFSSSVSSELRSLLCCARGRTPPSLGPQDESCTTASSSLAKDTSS
Chain of Vasopressin V1a/V2 (Homo sapiens) (P37288 whole entry, looked up): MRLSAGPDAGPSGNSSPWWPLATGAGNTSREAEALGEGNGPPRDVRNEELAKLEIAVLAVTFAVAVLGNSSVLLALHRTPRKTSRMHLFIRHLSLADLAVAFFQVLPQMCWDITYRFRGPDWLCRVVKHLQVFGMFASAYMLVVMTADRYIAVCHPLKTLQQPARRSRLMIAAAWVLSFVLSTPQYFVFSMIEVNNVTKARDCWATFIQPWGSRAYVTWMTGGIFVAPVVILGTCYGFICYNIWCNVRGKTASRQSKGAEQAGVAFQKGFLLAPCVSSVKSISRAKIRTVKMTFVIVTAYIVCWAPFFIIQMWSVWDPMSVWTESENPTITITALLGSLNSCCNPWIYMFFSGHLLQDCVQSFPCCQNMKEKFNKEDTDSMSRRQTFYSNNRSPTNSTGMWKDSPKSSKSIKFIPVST

Vasopressin V1a receptor [2] = target: Vasopressin V1a receptor (Homo sapiens, UniProt P37288); assay: Agonist activity at recombinant human vasopressin V1a receptor expressed in HEK293 cells by luciferase reporter gene assay; type: functional, cell-based; settings: read-out: EC50
Chain of Vasopressin V1a receptor (Homo sapiens, UniProt P37288) (P37288 whole entry): as the sequence (P37288 whole entry, looked up) above

Vasopressin V1b receptor = target: T1, Vasopressin V1b receptor (Homo sapiens, UniProt P47901); assay: Agonist activity at recombinant human vasopressin V1b receptor expressed in Flp-In-293 cells by luciferase reporter gene assay; type: functional, cell-based; settings: read-out: EC50
T1 sequence (P47901 whole entry): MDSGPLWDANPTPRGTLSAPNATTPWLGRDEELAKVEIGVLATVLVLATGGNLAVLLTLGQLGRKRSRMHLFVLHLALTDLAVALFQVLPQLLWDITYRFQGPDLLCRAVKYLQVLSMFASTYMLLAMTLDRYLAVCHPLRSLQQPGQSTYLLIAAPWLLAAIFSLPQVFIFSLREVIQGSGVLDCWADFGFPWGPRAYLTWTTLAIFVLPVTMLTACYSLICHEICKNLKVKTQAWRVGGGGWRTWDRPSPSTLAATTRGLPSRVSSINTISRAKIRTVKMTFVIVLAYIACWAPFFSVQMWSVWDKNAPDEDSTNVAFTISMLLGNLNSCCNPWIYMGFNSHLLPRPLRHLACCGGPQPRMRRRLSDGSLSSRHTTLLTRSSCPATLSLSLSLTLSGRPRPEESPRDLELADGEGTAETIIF
Procedure, shortened: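 Reporter gene assays in HEK293 cells transiently cotransfected with V1a (human or rat) or human V2 receptor vector plus NFAT-luciferase (V1a) or CRE-luciferase (V2) reporter; V1b in Flp-In-293 stably expressing receptor, OT in CHO-K1 stably expressing receptor, both transiently transfected with NFAT-luciferase. Two days post-transfection, peptides added for 5 h at 37 °C, lysis with luciferin, luminescence read.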

Vasopressin V2 receptor [3] = target: T2, Vasopressin V2 receptor (Homo sapiens, UniProt P30518); assay: Agonist activity at recombinant human vasopressin V2 receptor expressed in HEK293 cells by luciferase reporter gene assay; type: functional, cell-based; settings: for pEC50: read-out: EC50; for EC50: read-out: pEC50 (converted)
T2 sequence (P30518 whole entry): as the sequence (P30518 whole entry, looked up) above

Oxytocin receptor = target: T3, Oxytocin receptor (Homo sapiens, UniProt P30559); assay: Agonist activity at human OT receptor expressed in CHO-K1 cells by luciferase reporter gene assay; type: functional, cell-based; settings: for pEC50: read-out: EC50; for EC50: read-out: pEC50 (converted)
T3 sequence (P30559 whole entry): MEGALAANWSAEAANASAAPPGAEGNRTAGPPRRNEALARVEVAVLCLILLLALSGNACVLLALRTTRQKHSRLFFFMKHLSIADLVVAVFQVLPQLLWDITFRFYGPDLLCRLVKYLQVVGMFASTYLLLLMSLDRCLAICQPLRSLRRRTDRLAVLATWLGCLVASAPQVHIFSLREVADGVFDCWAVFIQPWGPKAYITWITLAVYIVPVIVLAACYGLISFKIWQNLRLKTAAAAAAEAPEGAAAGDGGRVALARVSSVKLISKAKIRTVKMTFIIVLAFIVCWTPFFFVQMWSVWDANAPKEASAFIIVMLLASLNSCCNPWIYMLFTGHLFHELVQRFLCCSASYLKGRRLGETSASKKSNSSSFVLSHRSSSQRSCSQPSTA

Homo sapiens [4] = species on record: Homo sapiens; assay: Selectivity ratio of EC50 for human vasopressin V1b receptor to EC50 for human vasopressin V1a receptor
Homo sapiens [5] = species on record: Homo sapiens; assay: Selectivity ratio of EC50 for human oxytocin receptor to EC50 for human vasopressin V1a receptor
[6] = target: T4, Oxytocin receptor (Homo sapiens) (UniProt P30559); assay: Partial agonist activity at human OT receptor expressed in CHO-K1 cells by luciferase reporter gene assay; type: functional, cell-based
T4 sequence (whole entry): T3 sequence (P30559 whole entry)
Procedure, shortened: (§1)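 Same luciferase reporter systems (OT in stable CHO-K1, V1b in stable Flp-In-293, each with transient NFAT-luciferase; V1a in HEK293 with NFAT-luciferase, V2 in HEK293 with CRE-luciferase). Peptides added for 5 h at 37 °C two days post-transfection, luminescence read. Partial agonism means efficacy <70%.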

Vasopressin V2 receptor [7] = target: T2, Vasopressin V2 receptor; assay: Partial agonist activity at recombinant human vasopressin V2 receptor expressed in HEK293 cells by luciferase reporter gene assay; type: functional, cell-based; procedure, shortened: as §1
Vasopressin V1a receptor [8] = target: Vasopressin V1a receptor (Rattus norvegicus, UniProt P30560); assay: Agonist activity at recombinant rat vasopressin V1a receptor expressed in HEK293 cells by luciferase reporter gene assay; type: functional, cell-based; settings: for pEC50: read-out: EC50
Chain of Vasopressin V1a receptor (Rattus norvegicus, UniProt P30560) (P30560 whole entry): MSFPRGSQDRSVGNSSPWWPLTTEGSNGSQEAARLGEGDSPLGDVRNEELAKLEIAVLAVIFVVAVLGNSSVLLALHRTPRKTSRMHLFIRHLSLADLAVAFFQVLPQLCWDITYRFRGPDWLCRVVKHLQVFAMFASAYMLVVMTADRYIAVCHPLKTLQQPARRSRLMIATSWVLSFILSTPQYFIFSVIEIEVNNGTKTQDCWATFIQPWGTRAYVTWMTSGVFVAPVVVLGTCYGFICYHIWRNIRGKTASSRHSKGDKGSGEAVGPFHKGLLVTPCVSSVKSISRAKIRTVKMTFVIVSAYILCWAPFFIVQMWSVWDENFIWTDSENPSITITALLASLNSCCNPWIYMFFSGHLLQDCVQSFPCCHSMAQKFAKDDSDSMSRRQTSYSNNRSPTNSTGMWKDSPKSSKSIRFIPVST

Compound | Ratio EC50 [1] | pEC50 (Vasopressin V1a receptor [2]) | pEC50 (Vasopressin V1b receptor) | pEC50 (Vasopressin V2 receptor [3]) | pEC50 (Oxytocin receptor) | EC50 (Oxytocin receptor) [nM] | Ratio EC50 (Homo sapiens [4]) | Ratio EC50 (Homo sapiens [5]) | Efficacy [6] [%] | pEC50 (Oxytocin receptor; cho-k1) | Efficacy (Vasopressin V2 receptor [7]) [%] | pEC50 (Vasopressin V2 receptor [3]; hek293) | EC50 (Vasopressin V2 receptor [3]) [nM] | pEC50 (Vasopressin V1a receptor [8]) | EC50 (Vasopressin V1a receptor [8]; read-out: pEC50 (converted)) [nM]
CC[C@H](C)[C@@H]1NC(=O)C2(CCC2)NC(=O)[C@@H](N)CSSC[C@@H](C(=O)N2CCC[C@H]2C(=O)N[C@@H](CCN)C(=O)NCC(N)=O)NC(=O)[C@H](CC(N)=O)NC(=O)[C@H](CCC(N)=O)NC1=O (H-C[Ac4c]IQNCP[Dab]G-NH2; disulfide 1-6) | 400 | 9.03 | 7.19 | 6.42 | 6.74 | > 10000 | 68 | 190 | < 70 |  |  |  |  |  | 
CC[C@H](C)[C@@H]1NC(=O)[C@H](Cc2ccccc2)NC(=O)[C@@H](N)CSSC[C@@H](C(=O)N2CCC[C@H]2C(=O)N[C@@H](CCN)C(=O)NCC(N)=O)NC(=O)[C@H](CC(N)=O)NC(=O)[C@H](CC(=O)NC)NC1=O (H-CFID(NHMe)NCP[Dab]G-NH2; disulfide 1-6) | 1300 | 8.41 | 8.06 | 5.28 |  | > 10000 | 2.2 | > 2500 |  | < 5.00 | < 70 |  |  |  | 
CC[C@H](C)[C@@H]1NC(=O)[C@H](Cc2ccco2)NC(=O)[C@@H](N)CSSC[C@@H](C(=O)N2CCC[C@H]2C(=O)N[C@@H](CCN)C(=O)NCC(N)=O)NC(=O)[C@H](CC(N)=O)NC(=O)[C@H](CC(N)=O)NC1=O (H-C[Ala(2-furyl)]INNCP[Dab]G-NH2; disulfide 1-6) | > 710 | 7.85 | 6.34 |  | 6.11 |  | 32 | 55 | < 70 |  |  | < 5.00 | > 10000 |  | 
CC[C@H](C)[C@@H]1NC(=O)[C@H](Cc2ccccc2)NC(=O)[C@@H](N)CSSC[C@@H](C(=O)N2CCC[C@H]2C(=O)N[C@@H](CCN)C(=O)NCC(N)=O)NC(=O)[C@H](CC(N)=O)NC(=O)[C@H](CCC(N)=O)NC1=O (H-CFIQNCP[Dab]G-NH2; disulfide 1-6) | 140 |  | 7.59 | 7.14 | 8.04 |  | 52 | 18 | < 70 |  |  |  |  |  | 
CC[C@H](C)[C@@H]1NC(=O)[C@H](Cc2cscn2)NC(=O)[C@@H](N)CSSC[C@@H](C(=O)N2CCC[C@H]2C(=O)N[C@@H](CCN)C(=O)NCC(N)=O)NC(=O)[C@H](CC(N)=O)NC(=O)[C@H](CCC(N)=O)NC1=O (H-C[Ala(4-thiazolyl)]IQNCP[Dab]G-NH2; disulfide 1-6) | 130 | 7.72 | 6.37 | 5.60 | 5.92 |  | 22 | 63 | < 70 |  | < 70 |  |  |  | 
N=C(N)NCCC[C@H](NC(=O)[C@@H]1CCCN1C(=O)[C@@H]1CSSC[C@H](N)C(=O)N[C@@H](Cc2ccccc2)C(=O)N[C@@H](Cc2ccccc2)C(=O)N[C@@H](CCC(N)=O)C(=O)N[C@@H](CC(N)=O)C(=O)N1)C(=O)NCC(N)=O (H-CFFQNCPRG-NH2; disulfide 1-6) |  | 9.82 | 7.80 | 8.85 |  |  |  |  |  |  |  |  |  | 10.15 | 0.0794
CC[C@H](C)[C@@H]1NC(=O)[C@H](Cc2ccccc2)NC(=O)[C@@H](N)CSSC[C@@H](C(=O)N2CCC[C@H]2C(=O)N[C@@H](CCCN)C(=O)NCC(N)=O)NC(=O)[C@H](CC(N)=O)NC(=O)[C@H](CCC(N)=O)NC1=O (H-CFIQNCP[Orn]G-NH2; disulfide 1-6) |  |  | 7.60 | 6.81 |  | > 10000 |  |  |  | < 5.00 |  |  |  | 9.92 | 
CC[C@H](C)[C@@H]1NC(=O)[C@H](Cc2ccccc2)NC(=O)[C@@H](N)CSSC[C@@H](C(=O)N2CCC[C@H]2C(=O)N[C@@H](CCCN)C(=O)NCC(N)=O)NC(=O)[C@H](CC(N)=O)NC(=O)[C@H](CCC(=O)NCC(C)C)NC1=O (H-CFIE(NHiBu)NCP[Orn]G-NH2; disulfide 1-6) | 140 | 7.68 | 6.82 | 5.52 |  | > 10000 | 7.1 | > 470 |  | < 5.00 | < 70 |  |  |  | 
CCNC(=O)CC[C@@H]1NC(=O)[C@H]([C@@H](C)CC)NC(=O)[C@H](Cc2ccccc2)NC(=O)[C@@H](N)CSSC[C@@H](C(=O)N2CCC[C@H]2C(=O)N[C@@H](CCCN)C(=O)NCC(N)=O)NC(=O)[C@H](CC(N)=O)NC1=O (H-CFIE(NHEt)NCP[Orn]G-NH2; disulfide 1-6) | 66 | 7.41 | 7.01 | 5.59 |  | > 10000 | 2.4 | > 250 |  | < 5.00 | < 70 |  |  |  | 
CC[C@H](C)[C@@H]1NC(=O)[C@H](Cc2ccccc2)NC(=O)[C@@H](N)CSSC[C@@H](C(=O)N2CCC[C@H]2C(=O)N[C@@H](CCCNC(C)C)C(=O)NCC(N)=O)NC(=O)[C@H](CC(N)=O)NC(=O)[C@H](CC(N)=O)NC1=O (H-CFINNCP[Orn(iPr)]G-NH2; disulfide 1-6) | 2600 | 8.85 | 6.60 | 5.43 | 6.96 |  | 170 | 78 | < 70 |  | < 70 |  |  |  | 
CC[C@H](C)[C@@H]1NC(=O)[C@H](Cc2cccs2)NC(=O)[C@@H](N)CSSC[C@@H](C(=O)N2CCC[C@H]2C(=O)N[C@@H](CCN)C(=O)NCC(N)=O)NC(=O)[C@H](CC(N)=O)NC(=O)[C@H](CCC(N)=O)NC1=O (H-C[2Thi]IQNCP[Dab]G-NH2; disulfide 1-6) | 220 | 9.27 | 6.82 | 6.92 | 7.54 |  | 270 | 53 | < 70 |  |  |  |  |  | 
CC[C@H](C)[C@@H]1NC(=O)[C@H](Cc2ccccc2)NC(=O)[C@@H](N)CSSC[C@@H](C(=O)N2CCC[C@H]2C(=O)N[C@@H](CCCN)C(=O)NCC(N)=O)NC(=O)[C@H](CC(N)=O)NC(=O)[C@H](CC(=O)NCC(C)O)NC1=O (some centres undefined) (H-CFID(X2)NCP[Orn]G-NH2; disulfide 1-6) | > 1900 | 8.28 | 7.55 |  |  | > 10000 | 5.3 | > 1900 |  | < 5.00 |  | < 5.00 | > 10000 |  | 
CC[C@H](C)[C@@H]1NC(=O)[C@H](Cc2ccccc2)NC(=O)[C@@H](N)CSSC[C@@H](C(=O)N2CCC[C@H]2C(=O)N[C@@H](CCNC(C)C)C(=O)NCC(N)=O)NC(=O)[C@H](CC(N)=O)NC(=O)[C@H](CCCC(N)=O)NC1=O (H-CFI[Aad](NH2)NCP[Dab(iPr)]G-NH2; disulfide 1-6) | 61 | 7.74 | 6.02 | 5.96 |  | > 10000 | 53 | > 550 |  | < 5.00 |  |  |  |  | 
CC[C@H](C)[C@@H]1NC(=O)[C@H](Cc2ccco2)NC(=O)[C@@H](N)CSSC[C@@H](C(=O)N2CCC[C@H]2C(=O)N[C@@H](CCCN)C(=O)NCC(N)=O)NC(=O)[C@H](CC(N)=O)NC(=O)[C@H](CC(N)=O)NC1=O (H-C[Ala(2-furyl)]INNCP[Orn]G-NH2; disulfide 1-6) | > 1000 | 8.00 | 6.28 |  |  | > 10000 | 53 | > 1000 |  | < 5.00 |  | < 5.00 | > 10000 |  | 
